Tested on: BJeLR fibroblasts viability, Alamar Blue fluorescence, 48 h
Assay: viability loss in engineered Ras-driven BJ cells – cell-based, alamar blue fluorescence, powder samples, dose response (AID 2609)
In short: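 Medium: DMEM/M199 with heat-inactivated FBS | Times: 48 h compound exposure, 37 °C, then ~16 h alamar blue | Detection: Alamar blue fluorescence, ex 544/em 590 nm | Read-out: Cell viability from alamar blue fluorescence signal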

Nc1nc(CCl)nc(Nc2ccc3ccccc3c2)n1
EC50: 2500 nM

COc1ccc(C(C(=O)NC2CCCCC2)N(C(=O)CCl)c2cccc(Cl)c2)cc1 (centres undefined)
EC50: 3190 nM

Cc1ccc(N(C(=O)CCl)C(C(=O)NC2CCCCC2)c2cccnc2)cc1C (centres undefined)
EC50: 1400 nM

CCCCCCCN(C(=O)CCl)c1cccc(C)c1
EC50: 3440 nM

Cc1ccc(C2CC(c3cccs3)=NN2C(=O)CCl)cc1 (centres undefined)
EC50: 2920 nM

CCOc1ccc(Nc2nc(N)nc(CCl)n2)cc1
EC50: 2210 nM

COc1ccc(N(C(=O)CCl)C(C(=O)NCCc2ccccc2)c2cccs2)cc1Cl (centres undefined)
EC50: 990 nM

COc1cccc(N(C(=O)CCl)C(C(=O)NCCc2ccccc2)c2cccs2)c1 (centres undefined)
EC50: 2350 nM

COc1ccc(CN(CCC(c2ccccc2)c2ccc(OC(C)C)cc2)C(=O)CCl)cc1OC (centres undefined)
EC50: 890 nM

C=CCOc1ccccc1CN(C(=O)CCl)c1ccc2c(c1)OCO2
EC50: 7650 nM

O=C(CCl)N=c1sccn1Cc1ccccc1Cl
EC50: 4940 nM

COc1ccc(N(C(=O)CCl)C(C(=O)NCCc2ccccc2)c2cccs2)cc1 (centres undefined)
EC50: 1690 nM

COc1ccc(C(C(=O)NC2CCCCC2)N(C(=O)CCl)c2ccc(C)cc2)cc1 (centres undefined)
EC50: 8330 nM

COC(=O)[C@@H]1Cc2c([nH]c3ccccc23)C(C)(C)N1C(=O)CCl
EC50: 4010 nM

Reference: PubChem BioAssay AID2609 (Broad Institute, 2010)
